From ChEMBL document CHEMBL4513216, “Probing the Open Global Health Chemical Diversity Library for Multistage-Active Starting Points for Next-Generation Antimalarials” (ACS Infect Dis, 2020)

Test: Toxicity liver stage against HepG2, at 10uM
Type: cell-based
Parameters: test concentration 10 uM, cell line HepG2-A16-CD81EGFP
Conditions: human, HepG2-A16-CD81EGFP cells; read-out: INHIBITION
In short: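 Uninfected HepG2-A16-CD81EGFP cells, 3 × 10^3 per well, 1536-well, plated on prespotted compound at 10 μM final, parasite-free screening media added to match infected plates; puromycin 10 μM positive, DMSO 0.5% negative; run in parallel with 48 h PbLuc assay at 37 °C, 5% CO2; viability by CellTiter-Glo luminescence, normalized to controls.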

SMILES | cytotoxicity at 10 µM
CCCc1ccc2oc(C(=O)N3CCN(CCC(N)=O)CC3)c(C)c2c1 | 0.424%
CO[C@H]1COCCN(C(=O)c2ccc(C(F)(F)F)cc2)C1 | 4.94%
Cc1nccn1-c1ccc(=O)n(CCNC(=O)c2cccs2)n1 | -5.51%
COCCN1CCN(c2ccc3ccc(C(=O)NC4CC4)cn23)CC1 | -4.37%
CCS(=O)(=O)N1CCOC2(COCCN(C(C)=O)C2)C1 (centres undefined) | 15.7%
Cc1nnc([C@@H]2C[C@H]3CN(C(=O)c4sccc4C)C[C@H]3O2)[nH]1 | 16%
COCCCN1CCCCC12CC(=O)N(Cc1ccccn1)C2 (centres undefined) | 1.95%
O=C1CC[C@@H]2[C@@H](CCN2C(=O)C2CCOCC2)N1CC1CC1 | 10.9%
COc1cccc(S(=O)(=O)N2CCCc3c(OC)nn(C)c3C2)c1 | -120%
CCOC(=O)c1cnn(-c2cc(Oc3cc(C)ccc3C)ncn2)c1N | 11.3%
Cc1cnc(N2C(=O)CSC2c2ccccc2)s1 (centres undefined) | -1.14%
Cn1cc(C(=O)NC[C@@H]2OC[C@H]3CN(S(C)(=O)=O)CC[C@H]32)cn1 | -9.12%
CCc1nc(Nc2ccc(C(=O)NC)cc2)c2c(n1)c(C)nn2CC | 9.38%
CSCc1cccc(S(=O)(=O)NCCCN2CCOCC2)c1 | -8.63%
c1cn(-c2nccnc2C2CCCN(C3CCOCC3)C2)cn1 (centres undefined) | 4.19%
CN(CC1CCOCC1)C1CCCN(c2ccccn2)C1 (centres undefined) | -0.48%
CN(Cc1cnn(C)c1)CC(O)c1ccc2c(c1)OCCCO2 (centres undefined) | 2.85%
Cc1ncc(C(=O)NCCNc2ncccn2)s1 | 3.79%
Cc1noc(C(C)Nc2ccc3oc(C(C)C)nc3c2)n1 (centres undefined) | -7.84%
CC(c1nc(-c2cccnc2)no1)N(C)CCCOc1ccccc1 (centres undefined) | -2.14%
CN(Cc1nnc2n1CCC2)C(=O)c1ccc(=O)n(C)n1 | -8.16%
CCn1ccnc1CN1CCN(C(C)C(=O)NCc2ccco2)CC1 (centres undefined) | 7.79%

SMILES | cytotoxicity at 10 µM
Cn1c(=O)n(C)c2cc(NS(=O)(=O)Cc3cccc(F)c3)ccc21 | 6.37%
CCC(CO)NC(=O)Nc1ccc(OCC(F)(F)F)c(C)c1 (centres undefined) | 10.9%
N#CC(NC(=O)CNC(=O)c1ccccc1)c1ccsc1 (centres undefined) | 1.8%
CC(C)(C)c1cc(=O)[nH]c(C2(N)CCCC2)n1 | 8.79%
Cc1cc(CNC2(CO)CCOCC2)ccc1Br | 17.4%
O=C(NCCc1ccn(-c2ccc(F)cc2)n1)C1CCCOC1 (centres undefined) | 6.65%
CCc1cc(=O)[nH]c(-c2ccc(NCCc3ccc(O)cc3)nc2)n1 | 61.1%
CCC(C)(CO)NC(=O)Nc1cc2c(cc1SC)OCCO2 (centres undefined) | -10.5%
CCOc1ccccc1N(C)C(=O)c1ccc(Cl)cn1 | 0.0381%
O=C(NCC1(N2CCOCC2)CCSC1)Nc1ccccn1 (centres undefined) | 8.64%
CCOc1cc(C)ccc1NS(=O)(=O)c1cc(C)c(C(=O)O)s1 | -6.44%
CCN(CC(C)C#N)C(=O)CSc1ccc(C(F)(F)F)cn1 (centres undefined) | 9.81%
Cc1cccc(S(=O)(=O)NC(=O)CCc2cscn2)c1 | 0.983%
CCc1ccc(C(=O)N(CC)Cc2ccoc2)cc1S(C)(=O)=O | -4.89%
O=C(NCCNC(=O)C1CCCCC1)NCCn1cccc1 | 2.89%
CCN(CC)CCNC(=O)c1ccc(Cl)c(NS(C)(=O)=O)c1 | 5.53%
Cc1noc(OCCOc2ccc(C#N)cc2)n1 | 0.00742%
N#CCCN(Cc1cccnc1)C(=O)c1ccc(-n2cnnn2)cc1 | 4.59%
CC1CCN(C(=O)NCC(=O)N(C)CC(F)(F)F)C1 (centres undefined) | 1.82%
COCc1nc2cc(NCc3ccncc3)ccc2o1 | -3.3%
CC(CNC(=O)N1CCN(c2cnccn2)CC1)Cc1cccs1 (centres undefined) | 1.7%
N#Cc1cccc(NC(=O)N[C@H](CO)c2ccccc2)c1 | -12.2%

SMILES | cytotoxicity at 10 µM
N#Cc1ccc(OCCOc2ccccc2C(=O)N2CCOCC2)cc1 | -7.38%
CS(=O)(=O)NCC1CCCN(Cc2ccc(F)c3cccnc23)C1 (centres undefined) | -12.6%
COc1cc(C)sc1C(=O)N1CCC(Nc2cccnc2)CC1 | -5.07%
O=C(NC[C@H]1C[C@@H]2CN(C(=O)c3ccco3)C[C@@H]2O1)c1ccsc1 | -90.8%
Cn1cc(CNC2CCc3c(ccc(=O)n3C)C2)cn1 (centres undefined) | -115%
COc1nn(C)c2c1CCCN(C(=O)c1cnccn1)C2 | -84.3%
CC(C)=CCCC1(C)CCC(=O)N(CCNc2nc(C)cc(=O)[nH]2)C1 (centres undefined) | 3.18%
CCCn1c(C)c(CC(=O)NC(C)CO)c2c1CC(C)(C)CC2=O (centres undefined) | -10.5%
COc1ccccc1C(=O)C1CCCN(c2cc(C#N)ccn2)C1 (centres undefined) | 7.56%
Cc1cc(-c2ccc(C(C)N3CCOCC3)cc2)cnc1N (centres undefined) | -2.36%
COc1nc(C)c(C(=O)N2CCC(C(O)Cc3ccccc3)CC2)s1 (centres undefined) | 4.18%
NC1(C(=O)N2CCC(c3cc(-c4ccccc4Cl)n[nH]3)CC2)CCC1 | -3.66%
CN(C)C(C(=O)N1CCN(CC(F)(F)F)CC1)c1ccccc1F (centres undefined) | -2.42%
c1ccc(Cn2cccn2)c(CN2CCCCC2CCn2ccnc2)c1 (centres undefined) | -12%
O=C(NCCCn1cnnc1)C1CCCN(C2CCCC2)C1 (centres undefined) | -0.121%
CCOc1ccc(C(=O)N2CCCC(c3nccn3C)C2)cc1OCC (centres undefined) | -6.77%
Cc1cc2[nH]c(CN3CCOC(C(F)(F)F)C3)cc(=O)n2n1 (centres undefined) | -21.2%
Cc1ccc(OCC2CCCN(C(=O)CCn3ccccc3=O)C2)cc1 (centres undefined) | -4.27%
CC(C)(CN1CCC(Cc2ccc(C(=O)O)cc2)C1)N1CCOCC1 (centres undefined) | 2.17%
CC(C1CCN(Cc2cnc(-c3cccs3)nc2)CC1)N(C)C (centres undefined) | -11.3%
CC(=O)C1(c2ccccc2)CCN(C(=O)c2ccn3nnnc3c2)CC1 | -4.97%
CC(Cc1cn(CCc2n[nH]c(=O)[nH]2)nn1)c1ccccc1 (centres undefined) | -0.591%

SMILES | cytotoxicity at 10 µM
Cc1nnsc1CN(C)C(=O)c1ccc(CSc2nnc[nH]2)o1 | -3.33%
Cc1cccnc1N1CCN(Cc2cc(O)c3cccc(F)c3n2)CC1 | 2.2%
O=C(NCCOc1ccccc1)C1NCCc2[nH]cnc21 (centres undefined) | 8.01%
Cc1nc2c(c(N3CCC(CCn4cccn4)CC3)n1)CCNCC2 | 4.3%
CC(C)(C)n1cc(C2=CCN(CCc3ccccn3)CC2)cn1 | -0.505%
CCn1cc(CNc2ccc3nccnc3c2)cn1 | 1.42%
NCCn1cc(C(=O)N2CCCCCC2c2cccc(F)c2)nn1 (centres undefined) | 8.48%
CCS(=O)(=O)N[C@H]1CN(CC(C)(C)N2CCOCC2)C[C@@H]1C1CC1 | 1.04%
O=C([C@@H](O)Cc1ccccc1)N1CCCn2cncc2C1 | 2.55%
Cc1nnc(-c2cccc(N3CCC(NC4CCSC4)CC3)c2)s1 (centres undefined) | 0.276%
CCCc1nc(C(=O)N2CCN(C(=O)OC)CC2)cs1 | -9.85%
CC(C)N1CCC(Cc2cc(-c3ccccc3C(=O)O)ncn2)CC1 | -5.28%
CCOc1ncccc1NC(=O)N1CCN(Cc2ccncc2)CC1 | -2.54%
CC1CN(C)CCN1CC(=O)NCCOc1ccc2c(c1)OCO2 (centres undefined) | -6.66%
c1csc(-c2nc(CNC3CCc4ncnn4C3)co2)c1 (centres undefined) | -5.69%
Cc1cc(C)n(CC2CN(CCOc3cccc(F)c3)CCO2)n1 (centres undefined) | -7.44%
CN(CC(=O)N1CCN(c2ccccc2F)CC1)c1cnccn1 | -0.341%
CN(Cc1nnc(-c2ccco2)o1)C1CCCN(c2cccnn2)C1 (centres undefined) | -7.39%
COc1cccc(COCC(=O)N2CCCC(n3ccnc3C)C2)c1 (centres undefined) | -7.77%
Clc1ccccc1-c1nc(CNCCn2cccn2)cs1 | -3.45%
Cc1nn(C)c(Cl)c1C1CCCN1C(=O)c1cc(Cl)c[nH]1 (centres undefined) | -6.83%
Cc1cccc(C(=O)NCc2ccnc(N(C)C)c2)n1 | 3.22%

SMILES | cytotoxicity at 10 µM
Cn1cnnc1C1CCCN(C(=O)NCCNc2ccccn2)C1 (centres undefined) | 2.21%
CS(=O)(=O)N1CCO[C@@H]2CN(Cc3ccncc3)C[C@@H]2C1 | 4.5%
Cc1occc1C(=O)N1CCOCC2(CCN(Cc3nccs3)C2)C1 (centres undefined) | -6.34%
Cc1cccc(CN2C(=O)CCC23CCN(C(=O)N2CCCC2)CC3)n1 | 4.56%
CN(C)C(=O)[C@H]1C[C@H]2[C@H](CCN2Cc2ccc3c(c2)OCO3)O1 | 2.36%
O=C(c1ccc[nH]1)N1CCn2cc(CN3CCCC3)nc2C1 | 3.09%
Fc1cnc(N2CC[C@@H]3O[C@@H](COCc4ccccn4)CC[C@@H]32)nc1 | 1.9%
c1cnc(N2CC3(CCN(CC4CCOC4)CC3)c3ccccc32)nc1 (centres undefined) | -6.78%
CN(C)CC(=O)N1CCC2(CC1)Cc1ccccc1CN(C)C2=O | -2.96%
Fc1cccc(CN2C[C@@H]3CN(Cc4ccccn4)C[C@@H]3C2)c1 | -1.07%
COCC1CC2(CCN(Cc3cnn(C)c3)CC2)CN1c1ncccn1 (centres undefined) | -8.19%
N#Cc1cccc(C(=O)N2CCc3c(COCC4CC4)cncc3C2)c1 | 8.25%
Cc1noc(C)c1CN1CCO[C@H]2CN(Cc3cncn3C)C[C@H]21 | -1.62%
COc1ccc(CN2CCC3(CC2)CC(CC(=O)NC(C)C)CO3)cc1 (centres undefined) | -1.27%
CN1CCC(NC(=O)[C@H]2CC[C@@H]3[C@@H](CCN3c3ncccn3)O2)CC1 | 7.43%
c1coc(CN2CCC3(CCOCC3COCC3CC3)CC2)c1 (centres undefined) | 2.79%
Cc1occc1C(=O)N1CCO[C@H]2[C@H](Oc3cccnc3)CC[C@@H]21 | -93.4%
CC(=O)c1cc(C(=O)N2CC[C@H]3CC[C@@H](C2)N3C)c(=O)[nH]c1C | 11.4%
O=S(=O)(c1cccnc1)N1C[C@H]2CC[C@@H](C1)N(Cc1ccccc1)C2 | -5.79%
CN(C)c1nc2cn(C3CCSCC3)c(=O)c-2c[nH]1 | 8.56%
C=c1ccoc1=C1NN=C(CNCC2CCCN2c2cccnn2)O1 (centres undefined) | -13.7%
